# Source: ChEMBL document CHEMBL2177098, “Synthesis and evaluation of novel ¹⁸F labeled 2-pyridinylbenzoxazole and 2-pyridinylbenzothiazole derivatives as ligands for positron emission tomography (PET) imaging of β-amyloid plaques” (J Med Chem, 2012)
# Assays:
# Spleen [1] = assay: Drug uptake in ICR mouse spleen at 370 kBq/100 ul, iv at 2 mins by gamma-counting analysis; type: ADME, organism-based; conditions: in vivo
# How it was run: (§1)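 Male ICR mice (5 weeks, about 20 g) got 18F tracer in saline (370 KBq per 100 μL) via tail vein; n = 5 per time point, killed at 2, 10, 30, 60 min. Organs weighed and γ-counted; percent dose per gram wet tissue from comparison with diluted injectate aliquots.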
# Bone [2] = assay: Drug uptake in ICR mouse bone at 370 kBq/100 ul, iv at 2 mins by gamma-counting analysis; type: ADME, organism-based, Bone element; conditions: in vivo; how it was run: as §1
# Brain [3] = assay: Drug uptake in ICR mouse brain at 370 kBq/100 ul, iv at 60 mins by gamma-counting analysis; type: ADME, organism-based; conditions: in vivo, 1 h; how it was run: as §1
# Blood [4] = assay: Drug uptake in ICR mouse blood at 370 kBq/100 ul, iv at 2 mins by gamma-counting analysis; type: ADME, organism-based; conditions: in vivo; how it was run: as §1
# Brain [5] = assay: Drug uptake in ICR mouse brain at 370 kBq/100 ul, iv at 10 mins by gamma-counting analysis; type: ADME, organism-based; conditions: in vivo; how it was run: as §1
# Lung [6] = assay: Drug uptake in ICR mouse lung at 370 kBq/100 ul, iv at 2 mins by gamma-counting analysis; type: ADME, organism-based; conditions: in vivo; how it was run: as §1
# Brain [7] = assay: Drug uptake in ICR mouse brain at 370 kBq/100 ul, iv at 30 mins by gamma-counting analysis; type: ADME, organism-based; conditions: in vivo, 0.5 h; how it was run: as §1
# Bone [8] = assay: Drug uptake in ICR mouse bone at 370 kBq/100 ul, iv at 10 mins by gamma-counting analysis; type: ADME, organism-based, Bone element; conditions: in vivo; how it was run: as §1
# Blood [9] = assay: Drug uptake in ICR mouse blood at 370 kBq/100 ul, iv at 10 mins by gamma-counting analysis; type: ADME, organism-based; conditions: in vivo; how it was run: as §1
# Bone [10] = assay: Drug uptake in ICR mouse bone at 370 kBq/100 ul, iv at 60 mins by gamma-counting analysis; type: ADME, organism-based, Bone element; conditions: in vivo, 1 h; how it was run: as §1
# Heart [11] = assay: Drug uptake in ICR mouse heart at 370 kBq/100 ul, iv at 10 mins by gamma-counting analysis; type: ADME, organism-based; conditions: in vivo; how it was run: as §1
# Stomach [12] = assay: Drug uptake in ICR mouse stomach assessed per organ at 370 kBq/100 ul, iv at 60 mins by gamma-counting analysis; type: ADME, organism-based; conditions: in vivo, 1 h
# How it was run: (§2)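 Normal male ICR mice (5 weeks, about 20 g) received the ¹⁸F tracer in saline (370 KBq per 100 μL) by tail-vein injection. Groups of n = 5 were killed at 2, 10, 30 and 60 min. Organs were removed, weighed and γ-counted against diluted aliquots of the injectate, giving % dose per gram. Stomach and intestine were expressed per organ. The brain ratio is 2 min/60 min uptake. Values are mean ± SD.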
# Brain [13] = assay: Drug uptake in wild type C57BL6 mouse brain at 370 KBq/100 ul after 1 hr by autoradiographic analysis; type: ADME, tissue-based; conditions: in vitro
# How it was run: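 Paraffin brain sections from 12-month-old male control C57BL6 mice were deparaffinized through xylene and graded ethanol, then held in PBS (0.2 M, pH 7.4) for 30 min. They were incubated with the ¹⁸F tracer (370 KBq per 100 μL) for 1 h at room temperature. Sections were washed in 40% EtOH, rinsed with water for 1 min, dried, and exposed to a phosphor plate for 2 h. The same sections were then stained with thioflavin S.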
# Spleen [14] = assay: Drug uptake in ICR mouse spleen at 370 kBq/100 ul, iv at 30 mins by gamma-counting analysis; type: ADME, organism-based; conditions: in vivo, 0.5 h; how it was run: as §1
# Brain [15] = assay: Drug uptake in ICR mouse brain at 370 kBq/100 ul, iv at 2 mins by gamma-counting analysis; type: ADME, organism-based; conditions: in vivo; how it was run: as §1
# Spleen [16] = assay: Drug uptake in ICR mouse spleen at 370 kBq/100 ul, iv at 10 mins by gamma-counting analysis; type: ADME, organism-based; conditions: in vivo; how it was run: as §1
# Intestine [17] = assay: Drug uptake in ICR mouse intestine assessed per organ at 370 kBq/100 ul, iv at 60 mins by gamma-counting analysis; type: ADME, organism-based; conditions: in vivo, 1 h
# How it was run: (§3)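 Male ICR mice (5 weeks, about 20 g) got 18F tracer in saline (370 KBq per 100 μL) via tail vein; n = 5 per time point, killed at 2, 10, 30, 60 min. Organs removed and γ-counted against diluted injectate; expressed as % injected dose per organ.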
# Stomach [18] = assay: Drug uptake in ICR mouse stomach assessed per organ at 370 kBq/100 ul, iv at 10 mins by gamma-counting analysis; type: ADME, organism-based; conditions: in vivo; how it was run: as §3
# Lung [19] = assay: Drug uptake in ICR mouse lung at 370 kBq/100 ul, iv at 10 mins by gamma-counting analysis; type: ADME, organism-based; conditions: in vivo; how it was run: as §1
# [20] = Displacement of [125I]-IMPY from amyloid beta (1 to 42) fibrils after 2 hrs by gamma-counting analysis
# How it was run: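 Competition binding with aggregated Aβ1-42 fibrils and [125I]IMPY (60000−100000 cpm/100 μL) in 0.05% BSA (1 mL total); inhibitors 10⁻⁴−10^−8.5 M in ethanol. Incubated 37 °C for 2 h, then GF/B vacuum filtration with PBS (0.02 M, pH 7.4) washes and γ counting. Three repeats; IC50 converted to Ki by Cheng−Prusoff.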
# Intestine [21] = assay: Drug uptake in ICR mouse intestine assessed per organ at 370 kBq/100 ul, iv at 30 mins by gamma-counting analysis; type: ADME, organism-based; conditions: in vivo, 0.5 h; how it was run: as §3
# Blood [22] = assay: Drug uptake in ICR mouse blood at 370 kBq/100 ul, iv at 60 mins by gamma-counting analysis; type: ADME, organism-based; conditions: in vivo, 1 h; how it was run: as §1
# Brain [23] = assay: Ratio of drug uptake in brain at 2 mins to drug uptake in brain at 60 mins in ICR mouse at 370 KBq/100 ul, iv; type: ADME, organism-based; conditions: in vivo; how it was run: as §2
# Heart [24] = assay: Drug uptake in ICR mouse heart at 370 kBq/100 ul, iv at 30 mins by gamma-counting analysis; type: ADME, organism-based; conditions: in vivo, 0.5 h; how it was run: as §1
# Lung [25] = assay: Drug uptake in ICR mouse lung at 370 kBq/100 ul, iv at 60 mins by gamma-counting analysis; type: ADME, organism-based; conditions: in vivo, 1 h; how it was run: as §1
# Spleen [26] = assay: Drug uptake in ICR mouse spleen at 370 kBq/100 ul, iv at 60 mins by gamma-counting analysis; type: ADME, organism-based; conditions: in vivo, 1 h; how it was run: as §1
# Bone [27] = assay: Drug uptake in ICR mouse bone at 370 kBq/100 ul, iv at 30 mins by gamma-counting analysis; type: ADME, organism-based, Bone element; conditions: in vivo, 0.5 h; how it was run: as §1
# Heart [28] = assay: Drug uptake in ICR mouse heart at 370 kBq/100 ul, iv at 60 mins by gamma-counting analysis; type: ADME, organism-based; conditions: in vivo, 1 h; how it was run: as §1
# Kidney [29] = assay: Drug uptake in ICR mouse kidney at 370 kBq/100 ul, iv at 10 mins by gamma-counting analysis; type: ADME, organism-based; conditions: in vivo; how it was run: as §1
# Liver [30] = assay: Drug uptake in ICR mouse liver at 370 kBq/100 ul, iv at 2 mins by gamma-counting analysis; type: ADME, organism-based; conditions: in vivo; how it was run: as §1
# [31] = n-Octanol-PBS buffer partition coefficient, log D of the compound at 1.5 MBq after 3 mins at pH 7.4; type: physicochemical
# How it was run: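 The tracer was partitioned between n-octanol and PBS by vortexing for 3 min at room temperature, then centrifuged for 5 min at 3000 rpm. Samples of the octanol (50 μL) and aqueous (500 μL) layers were counted. log D is the log of the octanol/PBS counts-per-gram ratio. The octanol layer was repartitioned until values were consistent. Measured in triplicate and repeated three times.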
# Kidney [32] = assay: Drug uptake in ICR mouse kidney at 370 kBq/100 ul, iv at 60 mins by gamma-counting analysis; type: ADME, organism-based; conditions: in vivo, 1 h; how it was run: as §1
# Lung [33] = assay: Drug uptake in ICR mouse lung at 370 kBq/100 ul, iv at 30 mins by gamma-counting analysis; type: ADME, organism-based; conditions: in vivo, 0.5 h; how it was run: as §1
# Stomach [34] = assay: Drug uptake in ICR mouse stomach assessed per organ at 370 kBq/100 ul, iv at 2 mins by gamma-counting analysis; type: ADME, organism-based; conditions: in vivo; how it was run: as §3
# Kidney [35] = assay: Drug uptake in ICR mouse kidney at 370 kBq/100 ul, iv at 30 mins by gamma-counting analysis; type: ADME, organism-based; conditions: in vivo, 0.5 h; how it was run: as §1
# Liver [36] = assay: Drug uptake in ICR mouse liver at 370 kBq/100 ul, iv at 30 mins by gamma-counting analysis; type: ADME, organism-based; conditions: in vivo, 0.5 h; how it was run: as §1
# Stomach [37] = assay: Drug uptake in ICR mouse stomach assessed per organ at 370 kBq/100 ul, iv at 30 mins by gamma-counting analysis; type: ADME, organism-based; conditions: in vivo, 0.5 h; how it was run: as §3
# Intestine [38] = assay: Drug uptake in ICR mouse intestine assessed per organ at 370 kBq/100 ul, iv at 2 mins by gamma-counting analysis; type: ADME, organism-based; conditions: in vivo; how it was run: as §3
# Heart [39] = assay: Drug uptake in ICR mouse heart at 370 kBq/100 ul, iv at 2 mins by gamma-counting analysis; type: ADME, organism-based; conditions: in vivo; how it was run: as §1
# Blood [40] = assay: Drug uptake in ICR mouse blood at 370 kBq/100 ul, iv at 30 mins by gamma-counting analysis; type: ADME, organism-based; conditions: in vivo, 0.5 h; how it was run: as §1
# Liver [41] = assay: Drug uptake in ICR mouse liver at 370 kBq/100 ul, iv at 60 mins by gamma-counting analysis; type: ADME, organism-based; conditions: in vivo, 1 h; how it was run: as §1
# Liver [42] = assay: Drug uptake in ICR mouse liver at 370 kBq/100 ul, iv at 10 mins by gamma-counting analysis; type: ADME, organism-based; conditions: in vivo; how it was run: as §1
# Kidney [43] = assay: Drug uptake in ICR mouse kidney at 370 kBq/100 ul, iv at 2 mins by gamma-counting analysis; type: ADME, organism-based; conditions: in vivo; how it was run: as §1
# Intestine [44] = assay: Drug uptake in ICR mouse intestine assessed per organ at 370 kBq/100 ul, iv at 10 mins by gamma-counting analysis; type: ADME, organism-based; conditions: in vivo; how it was run: as §3
compound,measurement,setting,value
CN(C)c1ccc(-c2nc3ccc(OCCOCCOCC[18F])cc3s2)cn1,Drug uptake,Spleen [1],3.14 % ID/g
same,Drug uptake,Bone [2],1.86 % ID/g
same,Drug uptake,Brain [3],1.84 % ID/g
same,Drug uptake,Blood [4],9.79 % ID/g
same,Drug uptake,Brain [5],2.64 % ID/g
same,Drug uptake,Lung [6],6.69 % ID/g
same,Drug uptake,Brain [7],1.98 % ID/g
same,Drug uptake,Bone [8],0.95 % ID/g
same,Drug uptake,Blood [9],5.44 % ID/g
same,Drug uptake,Bone [10],1.58 % ID/g
same,Drug uptake,Heart [11],3.3 % ID/g
same,Drug uptake,Stomach [12],11.34 %ID
same,Drug uptake,Brain [13],Not Active
same,Drug uptake,Spleen [14],2.59 % ID/g
same,Drug uptake,Brain [15],3.26 % ID/g
same,Drug uptake,Spleen [16],2.97 % ID/g
same,Drug uptake,Intestine [17],26.66 %ID
same,Drug uptake,Stomach [18],8.98 %ID
same,Drug uptake,Lung [19],4.59 % ID/g
same,Ki,[20],5.8 nM
same,Drug uptake,Intestine [21],19.57 %ID
same,Drug uptake,Blood [22],3.79 % ID/g
same,Ratio,Brain [23],1.77
same,Drug uptake,Heart [24],2.62 % ID/g
same,Drug uptake,Lung [25],2.33 % ID/g
same,Drug uptake,Spleen [26],1.47 % ID/g
same,Drug uptake,Bone [27],1.64 % ID/g
same,Drug uptake,Heart [28],2.02 % ID/g
same,Drug uptake,Kidney [29],5.45 % ID/g
same,Drug uptake,Liver [30],12.9 % ID/g
same,logD at 0.05 h,[31],3.08
same,Drug uptake,Kidney [32],3.01 % ID/g
same,Drug uptake,Lung [33],3.28 % ID/g
same,Drug uptake,Stomach [34],2.55 %ID
same,Drug uptake,Kidney [35],3.88 % ID/g
same,Drug uptake,Liver [36],6.79 % ID/g
same,Drug uptake,Stomach [37],14.13 %ID
same,Drug uptake,Intestine [38],4.68 %ID
same,Drug uptake,Heart [39],4.5 % ID/g
same,Drug uptake,Blood [40],4.96 % ID/g
same,Drug uptake,Liver [41],4.75 % ID/g
same,Drug uptake,Liver [42],11.6 % ID/g
same,Drug uptake,Kidney [43],6.82 % ID/g
same,Drug uptake,Intestine [44],10.4 %ID
